# ERAP1 inh = inhibitors of human ERAP1 aminopeptidase. Q9NZ08. inhibition, % at 10.7 µM. AID 652197. recombinant ERAP1, Leu-AMC fluorescence, 60 min. 340,000 tested, 0.15% active;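 active means mean replicate inhibition of at least 30%, or all replicates individually reaching that 30% level; inactive means mean below 30% and not every replicate reaching it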;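 further: 0% = neutral control wells and 100% = L-leucinethiol positive control wells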
# Ecoli rRNA inh = inhibits bacterial ribosomal RNA function over humanized ribosomes | GFP signal change (wild-type ribosome), % (test concentration not listed) | E. coli WT GFP vs humanized-ribosome RFP mutants, fluorescence, 24 h; hits give low values; DMSO median 0, no signal -100 | 350,000 tested, 1.6% active;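 active means significant combined selectivity score with lowered wild-type GFP, culture density cut under 30%, mutant RFP and density less affected; inactive means any of these conditions unmet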
# SIRT5 inh = blocks human SIRT5 desuccinylation of peptide; Q9NXA8; Purified SirT5, succinyl-peptide AMC, trypsin-coupled fluorescence; inhibition, % at 15 µM; 330,000 tested, 1.1% active; AID 652115; in the data active means inhibition above about 15%; inconclusive means no clear call, values can overlap the other calls
# Target sequence (Q9NXA8 whole entry, looked up): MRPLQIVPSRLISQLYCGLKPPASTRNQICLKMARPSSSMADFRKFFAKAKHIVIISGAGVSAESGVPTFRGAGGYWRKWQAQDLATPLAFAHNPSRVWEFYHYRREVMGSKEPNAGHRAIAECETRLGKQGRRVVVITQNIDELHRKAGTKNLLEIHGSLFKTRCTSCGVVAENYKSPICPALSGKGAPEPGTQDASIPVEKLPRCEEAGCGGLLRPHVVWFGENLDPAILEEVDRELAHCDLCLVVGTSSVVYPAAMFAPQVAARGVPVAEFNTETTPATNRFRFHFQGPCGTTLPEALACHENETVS
# S100A4 inh HTS = inhibitors of human S100A4 binding to myosin IIA peptide; AID 652163; 360,000 tested, 0.14% active; inhibition, % at 10.7 µM; P26447; S100A4/TAMRA-MyoIIA peptide fluorescence polarization;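 active means mean inhibition of at least 70% across replicates, with every replicate also reaching that level; inconclusive means mean inhibition reaches 70% but some replicates fall short; inactive means mean inhibition below 70%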
# Target sequence (P26447 whole entry, looked up): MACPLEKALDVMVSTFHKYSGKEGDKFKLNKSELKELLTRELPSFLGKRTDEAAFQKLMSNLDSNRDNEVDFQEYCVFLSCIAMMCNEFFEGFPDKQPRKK
#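 Test system: S100A4 monomer protein. Medium: HEPES buffer with Ca2+, pH 7.2. Reagent: fluorescent myosin IIA peptide, 5 nM. Compound dosing: single-point compound testing. Timing: 5 min between mix addition and reading. Benchmarks: DMSO neutral and TFP positive wells.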
# F508del corr = CFTR F508del correction in bronchial cells; CFBE cells, YFP halide quenching; stimulated with forskolin plus potentiator P3; % fluorescence drop versus neutral controls; activity (quench increase), % at 7.58 µM; 350,000 tested, 0.36% active;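 active means mean added fluorescence quench of at least 8% versus neutral control, with both replicates also reaching 8%; inconclusive means only one of the mean or replicate conditions met; inactive means mean below 8% and not both replicates reaching 8%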;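 further: cells transiently co-express mutant CFTR-F508del with the halide-sensitive YFP; corrector assay measuring rescue of mutant channel to the surface after 24 h compound exposure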
# AID977621 = wild-type E. coli growth inhibition versus H69 humanized strain – H69 mutant RFP, wild-type GFP, cherry-pick, dose response | fluorescence, 24 h | shares compounds with Ecoli rRNA inh | AID 977621 | 1,900 tested, under 10 active | activity change, negative = inhibition at 50 µM;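 active means Wild-type ribosome reporter drop at least double the humanized mutant ribosome reporter drop, growth loss under a set limit; inconclusive means no clear call, values can overlap the other calls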;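 further: wild-type GFP and H69 mutant RFP strains grown together 50/50 in each well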
# AID977628 = E. coli growth inhibition, wild-type GFP versus h24 humanized RFP strain, dose response, h24 mutant RFP vs wild-type GFP, cherry-pick; 1,900 tested, under 10 active; activity change, negative = inhibition at 50 µM; E. coli WT GFP strain growth, fluorescence, 24 h; shares compounds with Ecoli rRNA inh;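 active means compound lowering the normal-ribosome reporter at least twice as much as the humanized-ribosome reporter, growth loss under a set limit; inconclusive means no clear call, values can overlap the other calls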;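 further: wild-type GFP and h24 humanized RFP strains co-cultured 1 to 1 per well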
# The depositor's hits bear a star; ? = inconclusive; nt = no result given. In the library only some 3.1% were active in any assay of this set; here they are far more common.
SMILES,ERAP1 inh,Ecoli rRNA inh,SIRT5 inh,S100A4 inh HTS,F508del corr,AID977621,AID977628
COc1ccccc1S(=O)(=O)N[C@@H]1CC[C@@H](CCNC(=O)C2CCC2)O[C@H]1CO,4,0,1,-1,2,nt,nt
S=c1[nH]nc2sc3ccccc3n12,12,-5,-1,0,2,nt,nt
C[C@H]1CN([C@@H](C)CO)S(=O)(=O)c2ccc(C#Cc3cccc(F)c3)cc2O[C@@H]1CN(C)C(=O)NC1CCCCC1,-1,-2,-3,4,4,nt,nt
COc1cccc(C(=O)NCCSCc2c(F)cccc2Cl)c1,-3,-37,-1,5,-3,nt,nt
Cc1ccccc1-c1nc(CS(=O)(=O)CC(=O)N2CCCCC2)c(C)o1,2,-19*,-1,1,-1,-0.96,-6.1
Cc1nc(Nc2ccccc2)sc1C(=O)Nc1ccccc1,6,-22*,-1,-3,0,?,?
C/C=C/c1cnc2c(c1)C(=O)N([C@H](C)CO)C[C@H](C)[C@@H](CN(C)S(=O)(=O)c1ccccc1)O2,0,-7,-3,4,1,nt,nt
COc1cccc(CN(C)Cc2nc(Cc3ccccc3Cl)no2)c1,-1,-26*,-2,-1,2,-17,?
C[C@@H]1CCCCO[C@@H](CN(C)C(=O)Nc2ccc(F)cc2)[C@@H](C)CN([C@H](C)CO)C(=O)c2cc(NS(=O)(=O)c3cccs3)ccc2O1,-4,4,9,-2,0,nt,nt
CSc1nc2ccc(NC(=O)c3c(-c4ccccc4)noc3C)cc2s1,-3,-21*,0,-4,2,-21,nt
Cc1cccc(OCc2nc(C#N)c(N3CCCC3)o2)c1,1,-25*,0,-1,1,-1.6,3.7
Cc1ccc(S(=O)(=O)Nc2ccc3c(c2)C(=O)N([C@H](C)CO)C[C@@H](C)[C@H](CN(C)C(=O)c2ccccc2)OCCCC[C@@H](C)O3)cc1,-1,-16*,-1,-4,-1,-4.5,?
CCOc1ccc(OCc2ccc(C(=O)N3CCCC3)o2)cc1,-5,-17*,1,2,1,-7.6,-11
C/C=C(/C)C(=O)O[C@@H]1c2cc(OC)c(OC)c(OC)c2-c2c(cc3c(c2OC)OCO3)C[C@H](C)[C@]1(C)O,-2,7,0,1,-1,nt,nt
O=C(N/N=C/c1ccccn1)c1ccc(NC(=O)c2ccc(F)cc2)cc1,-1,-10,3,7,2,nt,nt
O=C(C1CCC1)N1CCc2cc(S(=O)(=O)NC3CCCc4ccccc43)ccc21 (stereo unspecified),-1,9,-2,2,1,nt,nt
CCc1ccc2nc(SCC(=O)Nc3ccccc3N3CCOCC3)c(C#N)cc2c1,0,-30*,0,12,2,-11,-4
Nc1[nH]c(N=NC(=O)c2ccc(F)cc2)c2ccccc12,-1,-5,0,3,-2,nt,nt
C[C@@H]1CN([C@@H](C)CO)C(=O)c2cc(/C=C/c3ccccc3)cnc2O[C@H]1CN(C)Cc1ccc2c(c1)OCO2,-2,3,-5,3,-1,nt,nt
O=C(CN(CCO)c1ccccc1)Nc1cccc(S(=O)(=O)N2CCCC2)c1,-1,-23*,-1,0,0,nt,?
CC(C)CCN1C(=O)c2ccccc2C1c1nnnn1Cc1ccccc1 (stereo unspecified),nt,-18,-1,2,0,nt,nt
O=C(C[C@@H]1C[C@H]2c3cc(NC(=O)NC4CCCC4)ccc3O[C@H]2[C@H](CO)O1)NCc1ccncc1,-2,-1,-3,-9,-2,nt,nt
O=C(O)CNC(=O)C(c1ccccc1)c1ccccc1,-3,-17*,-6,0,-1,-6.8,-7
O=C(NCc1ccccc1)c1ccc(-c2ccccc2F)o1,-3,-38*,-3,1,-1,-22,?
C=CCN(CC=C)CC(O)Cn1c2ccccc2c2ccccc21 (stereo unspecified),0,-21*,-8,0,-2,-9.5,?
SMILES,ERAP1 inh,Ecoli rRNA inh,SIRT5 inh,S100A4 inh HTS,F508del corr,AID977621,AID977628
Cc1ccc(C(=O)OCC(=O)c2c[nH]c3ccccc23)cc1NC(=O)c1ccco1,5,-20*,-2,-10,4,nt,?
COc1ccc([C@H]2/C=C\CN(S(=O)(=O)c3cccc4cccnc34)[C@@H](C)C(=O)N2Cc2ccc(F)cc2)cc1,-1,10,nt,-1,2,nt,nt
C[C@H]1CN([C@@H](C)CO)S(=O)(=O)c2ccc(/C=C/c3ccccc3)cc2O[C@@H]1CN(C)C(=O)c1ccc2c(c1)OCO2,8,-5,2,0,-4,nt,nt
CN1C(=O)c2cc(NC(=O)C3CC3)ccc2OC[C@@H]2O[C@@H](CC(=O)NC3CCC3)CC[C@H]21,-1,2,3,1,0,nt,nt
C[C@@H]1CN([C@H](C)CO)C(=O)c2cc(NC(=O)C3CCCCC3)ccc2O[C@H]1CN(C)C(=O)NC1CCCCC1,5,-1,0,6,-3,nt,nt
COc1cccc(NC(=O)COC(=O)Cc2ccccc2[N+](=O)[O-])c1,-7,-17*,4,-7,-1,nt,?
O=[N+]([O-])c1cccc(COc2ccc(CN3CCOCC3)cc2)c1,-1,-17*,-4,-3,-1,-5,-8.8
N#Cc1nc(-c2ccco2)oc1NCc1ccccc1Cl,-7,-27*,-2,7,-33,-4.4,-12
COc1ccc(NC(=O)Nc2ccc3c(c2)C(=O)N([C@@H](C)CO)C[C@@H](C)[C@H](CN(C)S(=O)(=O)c2cn(C)cn2)OCCCC[C@@H](C)O3)cc1,nt,-2,nt,nt,-1,nt,nt
COc1ccccc1S(=O)(=O)N1CC[C@@H]2[C@H]1c1cc(-c3ccccc3F)ccc1N[C@@H]2CO,0,-6,3,-1,-1,nt,nt
Cc1ccc(C#CC[N+](C)(C)CC#Cc2ccccc2)cc1,1,-54*,-4,6,-3,nt,?
O=C(CC1CC1)Nc1ccc2c(c1)[C@H]1C[C@H](CC(=O)N3CCCCC3)O[C@@H](CO)[C@H]1O2,2,4,1,1,-4,nt,nt
CCCOC(=O)c1ccc(NC(=O)c2nc3nc(C)cc(C)n3n2)cc1,5,-23*,1,1,-2,1.3,-7.8
COc1ccc(-c2nc3c(C)cc(Br)cn3c2Cc2ccc(C)cc2)cc1OC,-3,-6.1*,-7,-3,7,nt,?
COc1ccc(OC)c(N(CC(=O)Nc2ccccc2)S(=O)(=O)c2ccccc2)c1,3,-15,1,-1,2,nt,nt
CO[C@@H]1CN(C)C(=O)c2ccc(NS(=O)(=O)c3cn(C)cn3)cc2OC[C@H](C)NC[C@H]1C,nt,5,0,0,-2,nt,nt
Cc1ccc2nc(SCC(=O)Nc3c(F)cccc3F)[nH]c2c1,-2,-22*,-5,9,0,nt,?
Cc1ccc(CN2CCN(Cc3ccc4c(c3)OCCO4)CC2CCO)cc1 (stereo unspecified),3,9,-6,-17,-2,nt,nt
